Data as given in ChEMBL document CHEMBL4715736, “Identification of anticancer agents based on the thieno[2,3-b]pyridine and 1H-pyrazole molecular scaffolds” (2016).

How the values were obtained:
Format in all cases: functional
NCI/ADR-RES = test: Growth inhibition of human NCI/ADR-RES cells incubated for 48 hrs by sulforhodamine B assay; conditions: for CC50: read-out: LC50 (the source's name)
Method in brief: (§1)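 NCI60 panel at the NCI Developmental Therapeutics Program. Only compounds active in the 10 µM screen went to dose-response testing. GI50, the concentration giving 50% of maximal inhibition of proliferation, and TGI, the concentration giving total growth inhibition, were derived from the dose-response curves.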

NCI-H522 = test: Growth inhibition of human NCI-H522 cells incubated for 48 hrs by sulforhodamine B assay; method in brief: as §1
NCI-H460 [1] = test: Growth inhibition of human NCI-H460 cells assessed as cell growth at 1 uM incubated for 48 hrs by sulforhodamine B assay relative to control; conditions: read-out: Activity
HCC 2998 [2] = test: Growth inhibition of human HCC 2998 cells assessed as cell growth at 0.01 uM incubated for 48 hrs by sulforhodamine B assay relative to control; conditions: read-out: Activity
Method in brief: (§2)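 NCI Developmental Therapeutics Program NCI60 panel. Compounds that were active in the 10 µM one-dose screen went on to dose–response testing. Growth at each concentration is expressed relative to untreated control (100%). GI50 (concentration giving 50% of maximal inhibition of proliferation) and TGI (concentration giving total growth inhibition) were derived from the curves.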

SF-268 = test: Growth inhibition of human SF-268 cells assessed as cell growth at 0.1 uM incubated for 48 hrs by sulforhodamine B assay relative to control; conditions: read-out: Activity
HT-29 [3] = test: Growth inhibition of human HT-29 cells assessed as cell growth at 1 uM incubated for 48 hrs by sulforhodamine B assay relative to control; conditions: read-out: Activity
ACHN = test: Growth inhibition of human ACHN cells assessed as cell growth at 100 uM incubated for 48 hrs by sulforhodamine B assay relative to control; conditions: read-out: Activity
SK-MEL-2 = test: Growth inhibition of human SK-MEL-2 cells assessed as cell growth at 1 uM incubated for 48 hrs by sulforhodamine B assay relative to control; conditions: read-out: Activity
SNB-19 = test: Growth inhibition of human SNB-19 cells assessed as cell growth at 1 uM incubated for 48 hrs by sulforhodamine B assay relative to control; conditions: read-out: Activity
NCI-H23 [4] = test: Growth inhibition of human NCI-H23 cells assessed as cell growth at 0.01 uM incubated for 48 hrs by sulforhodamine B assay relative to control; conditions: read-out: Activity
UO-31 [5] = test: Growth inhibition of human UO-31 cells assessed as cell growth at 0.1 uM incubated for 48 hrs by sulforhodamine B assay relative to control; conditions: read-out: Activity
M14 = test: Growth inhibition of human M14 cells assessed as cell growth at 100 uM incubated for 48 hrs by sulforhodamine B assay relative to control; conditions: read-out: Activity
MDA-MB-468 = test: Growth inhibition of human MDA-MB-468 cells assessed as cell growth at 0.01 uM incubated for 48 hrs by sulforhodamine B assay relative to control; conditions: read-out: Activity
SR = test: Growth inhibition of human SR cells assessed as cell growth at 0.01 uM incubated for 48 hrs by sulforhodamine B assay relative to control; conditions: read-out: Activity
NCI-H460 [6] = test: Growth inhibition of human NCI-H460 cells assessed as cell growth at 0.01 uM incubated for 48 hrs by sulforhodamine B assay relative to control; conditions: read-out: Activity
NCI-H226 [7] = test: Growth inhibition of human NCI-H226 cells assessed as cell growth at 100 uM incubated for 48 hrs by sulforhodamine B assay relative to control; conditions: read-out: Activity
NCI-H23 [8] = test: Growth inhibition of human NCI-H23 cells assessed as cell growth at 0.1 uM incubated for 48 hrs by sulforhodamine B assay relative to control; conditions: read-out: Activity
SW-620 = test: Growth inhibition of human SW-620 cells assessed as cell growth at 0.1 uM incubated for 48 hrs by sulforhodamine B assay relative to control; conditions: read-out: Activity
BT-549 = test: Growth inhibition of human BT-549 cells assessed as cell growth at 0.1 uM incubated for 48 hrs by sulforhodamine B assay relative to control; conditions: read-out: Activity
HT-29 [9] = test: Growth inhibition of human HT-29 cells incubated for 48 hrs by sulforhodamine B assay; method in brief: as §1
HCC 2998 [10] = test: Growth inhibition of human HCC 2998 cells assessed as cell growth at 0.1 uM incubated for 48 hrs by sulforhodamine B assay relative to control; conditions: read-out: Activity; method in brief: as §2
SNB-75 = test: Growth inhibition of human SNB-75 cells assessed as cell growth at 100 uM incubated for 48 hrs by sulforhodamine B assay relative to control; conditions: read-out: Activity
OVCAR-5 = test: Growth inhibition of human OVCAR-5 cells assessed as cell growth at 0.01 uM incubated for 48 hrs by sulforhodamine B assay relative to control; conditions: read-out: Activity
NCI-H226 [11] = test: Growth inhibition of human NCI-H226 cells assessed as cell growth at 1 uM incubated for 48 hrs by sulforhodamine B assay relative to control; conditions: read-out: Activity
A498 = test: Growth inhibition of human A498 cells incubated for 48 hrs by sulforhodamine B assay; conditions: for CC50: read-out: LC50 (the source's name); method in brief: as §2
K562 = test: Growth inhibition of human K562 cells assessed as cell growth at 100 uM incubated for 48 hrs by sulforhodamine B assay relative to control; conditions: read-out: Activity
SK-MEL-28 = test: Growth inhibition of human SK-MEL-28 cells assessed as cell growth at 100 uM incubated for 48 hrs by sulforhodamine B assay relative to control; conditions: read-out: Activity
MOLT-4 = test: Growth inhibition of human MOLT-4 cells incubated for 48 hrs by sulforhodamine B assay; conditions: for CC50: read-out: LC50 (the source's name); method in brief: as §1
UO-31 [12] = test: Growth inhibition of human UO-31 cells assessed as cell growth at 100 uM incubated for 48 hrs by sulforhodamine B assay relative to control; conditions: read-out: Activity
MDA-MB-435 = test: Growth inhibition of human MDA-MB-435 cells incubated for 48 hrs by sulforhodamine B assay; conditions: for CC50: read-out: LC50 (the source's name); method in brief: as §1
SF-295 [13] = test: Growth inhibition of human SF-295 cells assessed as cell growth at 0.1 uM incubated for 48 hrs by sulforhodamine B assay relative to control; conditions: read-out: Activity
OVCAR-3 = test: Growth inhibition of human OVCAR-3 cells assessed as cell growth at 0.1 uM incubated for 48 hrs by sulforhodamine B assay relative to control; conditions: read-out: Activity
HOP-92 = test: Growth inhibition of human HOP-92 cells incubated for 48 hrs by sulforhodamine B assay; method in brief: as §1
COLO 205 = test: Growth inhibition of human COLO 205 cells assessed as cell growth at 0.01 uM incubated for 48 hrs by sulforhodamine B assay relative to control; conditions: read-out: Activity; method in brief: as §2
SF-295 [14] = test: Growth inhibition of human SF-295 cells assessed as cell growth at 100 uM incubated for 48 hrs by sulforhodamine B assay relative to control; conditions: read-out: Activity
HCT-116 = test: Growth inhibition of human HCT-116 cells incubated for 48 hrs by sulforhodamine B assay; method in brief: as §1

In the case of Nc1c(C(=O)Nc2ccccc2)sc2nc3c(cc12)CN(Cc1ccccc1)CC3, the GI50 (NCI/ADR-RES) is reported as 16.3 µM, the TGI (NCI/ADR-RES) is reported as over 100 µM and the CC50 (NCI/ADR-RES) is reported as over 100 µM. The GI50 (NCI-H522) was 32.5 µM, the LC50 (NCI-H522) was over 100 µM and the TGI (NCI-H522) was over 100 µM. It also gave a growth at 1 µM (NCI-H460 [1]) of 91%, a growth at 0.01 µM (HCC 2998 [2]) of 90% and a growth at 0.1 µM (SF-268) of 99%. The growth at 1 µM (HT-29 [3]) was 101%, the growth at 100 µM (ACHN) was 10% and the growth at 1 µM (SK-MEL-2) was 101%. It also gave a growth at 1 µM (SNB-19) of 88%, a growth at 0.01 µM (NCI-H23 [4]) of 97% and a growth at 0.1 µM (UO-31 [5]) of 83%. For the same molecule, the growth at 100 µM (M14) was 35%, the growth at 0.01 µM (MDA-MB-468) was 96% and the growth at 0.01 µM (SR) was 98%. It also gave a growth at 0.01 µM (NCI-H460 [6]) of 101%, a growth at 100 µM (NCI-H226 [7]) of 19% and a growth at 0.1 µM (NCI-H23 [8]) of 101%. It also gave a growth at 0.1 µM (SW-620) of 97%, a growth at 0.1 µM (BT-549) of 89% and a GI50 (HT-29 [9]) of 24.7 µM. For the same molecule, the LC50 (HT-29 [9]) was over 100 µM, the TGI (HT-29 [9]) was over 100 µM and the growth at 0.1 µM (HCC 2998 [10]) was 97%. For the same molecule, the growth at 100 µM (SNB-75) was -49%, the growth at 0.01 µM (OVCAR-5) was 99% and the growth at 1 µM (NCI-H226 [11]) was 92%. It also gave a GI50 (A498) of 1.78 µM, a CC50 (A498) of over 100 µM and a growth at 100 µM (K562) of 12%. The growth at 100 µM (SK-MEL-28) was 28%, the GI50 (MOLT-4) was 31.3 µM and the TGI (MOLT-4) was over 100 µM. For the same molecule, the CC50 (MOLT-4) was over 100 µM, the growth at 100 µM (UO-31 [12]) was 32% and the GI50 (MDA-MB-435) was 3.43 µM. For the same molecule, the TGI (MDA-MB-435) was 71.6 µM, the CC50 (MDA-MB-435) was over 100 µM and the growth at 0.1 µM (SF-295 [13]) was 90%. For the same molecule, the growth at 0.1 µM (OVCAR-3) was 100%, the GI50 (HOP-92) was 2.48 µM and the LC50 (concentration killing 50% of the starting cells) (HOP-92) was over 100 µM. The TGI (HOP-92) was 20.4 µM, the growth at 0.01 µM (COLO 205) was 100% and the growth at 100 µM (SF-295 [14]) was 12%. The GI50 (HCT-116) was 11 µM, the LC50 (concentration killing 50% of cells) (HCT-116) was over 100 µM and the TGI (HCT-116) was over 100 µM.

In the case of COc1cccc(NC(=O)c2sc3nc4c(cc3c2N)CN(Cc2ccccc2)CC4)c1, the GI50 (NCI/ADR-RES) is reported as 2.4 µM, the TGI (NCI/ADR-RES) is reported as 33.3 µM and the CC50 (NCI/ADR-RES) is reported as over 100 µM. It also gave a GI50 (NCI-H522) of 15.1 µM, an LC50 (NCI-H522) of over 100 µM and a TGI (NCI-H522) of over 100 µM. The growth at 1 µM (NCI-H460 [1]) was 92%, the growth at 0.01 µM (HCC 2998 [2]) was 97% and the growth at 0.1 µM (SF-268) was 100%. For the same molecule, the growth at 1 µM (HT-29 [3]) was 96%, the growth at 100 µM (ACHN) was -3% and the growth at 1 µM (SK-MEL-2) was 77%. For the same molecule, the growth at 1 µM (SNB-19) was 82%, the growth at 0.01 µM (NCI-H23 [4]) was 100% and the growth at 0.1 µM (UO-31 [5]) was 92%. For the same molecule, the growth at 100 µM (M14) was -4%, the growth at 0.01 µM (MDA-MB-468) was 92% and the growth at 0.01 µM (SR) was 100%. It also gave a growth at 0.01 µM (NCI-H460 [6]) of 101%, a growth at 100 µM (NCI-H226 [7]) of -29% and a growth at 0.1 µM (NCI-H23 [8]) of 101%. For the same molecule, the growth at 0.1 µM (SW-620) was 99%, the growth at 0.1 µM (BT-549) was 91% and the GI50 (HT-29 [9]) was 3.75 µM. For the same molecule, the LC50 (HT-29 [9]) was 56.2 µM, the TGI (HT-29 [9]) was 15.2 µM and the growth at 0.1 µM (HCC 2998 [10]) was 98%. It also gave a growth at 100 µM (SNB-75) of -61%, a growth at 0.01 µM (OVCAR-5) of 91% and a growth at 1 µM (NCI-H226 [11]) of 81%. It also gave a GI50 (A498) of 3.82 µM, a TGI (A498) of 24.4 µM and a CC50 (A498) of over 100 µM. The growth at 100 µM (K562) was 8%, the growth at 100 µM (SK-MEL-28) was -30% and the GI50 (MOLT-4) was 21.9 µM. The TGI (MOLT-4) was over 100 µM, the CC50 (MOLT-4) was over 100 µM and the growth at 100 µM (UO-31 [12]) was -23%. It also gave a GI50 (MDA-MB-435) of 0.296 µM, a TGI (MDA-MB-435) of 11 µM and a CC50 (MDA-MB-435) of 49 µM. The growth at 0.1 µM (SF-295 [13]) was 90%, the growth at 0.1 µM (OVCAR-3) was 103% and the GI50 (HOP-92) was 2.21 µM. For the same molecule, the LC50 (concentration killing 50% of the starting cells) (HOP-92) was over 100 µM, the TGI (HOP-92) was 24.1 µM and the growth at 0.01 µM (COLO 205) was 92%. It also gave a growth at 100 µM (SF-295 [14]) of -52%, a GI50 (HCT-116) of 1.74 µM and an LC50 (concentration killing 50% of cells) (HCT-116) of over 100 µM. It also gave a TGI (HCT-116) of over 100 µM.
